By Kd is commonly meant the free concentration of one partner at which half of the binding sites on the other are occupied at equilibrium, for simple one-to-one binding.

Assay [1] deals with arcade and terminal arterioles of the hamster cheek pouch. In kind it is in vivo. The settings on record: for Control (%) Max dilation / Dose range of vasodilation / Control Dose Max dilation: quiescent tissue; for Control (%) Max dilation: at the dose of max dilation; for Effect of muscarinic blockade on vasoactivity (in words): atropine 10^−7 M in tissue bath; for Effect of beta-adrenergic blockade on dilation (in words): propranolol 10^−6M in tissue bath; for Dose range of vasodilation: mucocutaneous microvasculature; for Control Dose Max dilation: 60-second micropipette exposure. In a few lines: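 Adult male hamsters were anaesthetised with pentobarbital (70 mg/kg), tracheostomised and kept at 37 °C. The left cheek pouch was superfused with 37 °C bicarbonate-buffered saline and rested 30 min. Test compound was given by micropipette (10–20 μm tip, with FITC-dextran 10−6M) at the arcade–terminal junction for 60 s, then 5 min recovery. One full concentration series per site, 2–4 sites ≥1000 μm apart. Fractional diameter change = (baseline−peak)/baseline; repeated-measures ANOVA.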

Assay [2] relates to PDGF-BB. The settings on record: Lin, et al., 2014, Zhu; cited from earlier work.
Assay [3] relates to arcade and terminal arterioles of the hamster cheek pouch. In words: Hamster cheek pouch intravital microscopy, nitrosative stress model. The settings on record: for Vasoactive response after stress compared with before (in words): nitrosative stress, agent 10^−4M by micropipette, n=35; for Effect of nitrosative stress on the concentration response (in words): SNP 10^−4M in tissue bath for 2 minutes; for Stress (%) Max dilation: after stress, at the dose of max dilation. It is filed as in vivo. In a few lines: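 Anaesthetised male hamster cheek pouch, superfused with 37 °C bicarbonate saline. Stress: SNP 10−4M washed into the bath for 2 min, with endothelial dysfunction checked by micropipette acetylcholine 10−4M. Test compound was given by micropipette for 60 s with 5 min recovery, 15 min–3 h after stress, at most four exposures per site. Response = (baseline−peak)/baseline from video; repeated-measures ANOVA, unpaired t-test.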

Assay [4] concerns the target PDGF-BB. The settings on record: cited from earlier work; for Kd: read-out: KD for PDGF-BB binding.
Assay [5] concerns arcade and terminal arterioles of the hamster cheek pouch. In kind it is in vivo. The note with it: 20s, 50 °C, within 500 μm of heat rim. In a few lines: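 In the superfused cheek pouch of anaesthetised male hamsters, a thermocouple-controlled microcautery Pt wire (300 μm) applied 50 °C for 20 s. After 15 min, micropipette exposures (60 s, 5 min recovery) were mapped to 1000 μm from the heat rim; only sites within 500 μm are reported. Diameter change = (baseline−peak)/baseline from video; repeated-measures ANOVA or unpaired t-test, α 0.05.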

The test system of assay [6] is adult human dermal fibroblasts. The note with it: cited from earlier work.
Assay [7] has as its system thermal burn injury progression. The settings on record: rat hot comb model; cited from earlier work.

Like-named read-outs stand apart in the source and are kept apart here.

In the case of LRWRPK [P39], the “Control (%) Max dilation” value in assay [1] (terminal arterioles) is reported as 8%. In addition, the FN/PDGF-BB binding inhibition in assay [2] is on record as 0.0%.

Take `CC(C)NCC(O)c1ccc(O)c(O)c1` (stereo not drawn) [isoproterenol, reference compound]: the “Diameter change, fractional change from baseline” value in assay [1] (arcade arterioles, isoproterenol 10^−7M with propranolol (10^−6M), mean ± SD, n=23 sites) is 0.00±0.11; in assay [1] (arcade arterioles, isoproterenol 10^−7M, no blocker, mean ± SD, n=23 sites), 0.41±0.3; in assay [1] (terminal arterioles, isoproterenol 10^−6M with carazolol 10^−9M, mean+sem, significant constriction), −0.50+0.15; in assay [1] (terminal arterioles, isoproterenol 10^−7M with propranolol (10^−6M), mean ± SD, n=23 sites), 0.01±0.00; in assay [1] (terminal arterioles, isoproterenol 10^−7M, no blocker, mean ± SD, n=23 sites), 0.43±0.34.

On to `Nc1ncnc2c1ncn2[C@@H]1O[C@H](CO)[C@@H](O)[C@H]1O` [adenosine, reference compound], for which the “Diameter change, fractional change from baseline” value in assay [1] (arcade arterioles, adenosine 10^−4 M, mean ± SD) came to 0.54±0.35; in assay [1] (terminal arterioles, adenosine 10^−4 M, mean ± SD) it was 0.60±0.43. Further, in assay [3], the “Vasoactive response after stress compared with before (in words)” value is listed as “compromised”.

Turning to ILRWRPK [P7], in assay [1], the “Effect of muscarinic blockade on vasoactivity (in words)” value (shortened to “Effect of muscarinic blockade”) is on record as “no effect” and the “Dose range of vasodilation” value was 10^−9–10^−8 M. Also, the “Effect of beta-adrenergic blockade on dilation (in words)” value (“Effect of beta-adrenergic blockade” for short) in assay [1] (arcade and terminal arterioles) is recorded as “prevented vasodilation”. In addition, in assay [1] (terminal arterioles), the “Control Dose Max dilation” value is 10^−8M and the “Control (%) Max dilation” value is reported as 28%. Moreover, in assay [3], the “Effect of nitrosative stress on the concentration response (in words)” value (“Effect of nitrosative stress” for short) is “left shift” and the “Stress (%) Max dilation” value was determined as 29%. Moreover, the FN/PDGF-BB binding inhibition in assay [2] is recorded as 0.1%. Further, in assay [4], the Kd was 1000 nM.

Turning to `CC(=O)OCC[N+](C)(C)C` [acetylcholine, reference compound], the “Diameter change, fractional change from baseline” value is listed as 0.03±0.15 in assay [1] (arcade arterioles, acetylcholine 10^−4M with atropine (10^−7 M), mean ± SD, n=26 sites); 0.50±0.36 in assay [1] (arcade arterioles, acetylcholine 10^−4M, no blocker, mean ± SD, n=26 sites); 0.03±0.10 in assay [1] (terminal arterioles, acetylcholine 10^−4M with atropine (10^−7 M), mean ± SD, n=26 sites); 0.49±0.28 in assay [1] (terminal arterioles, acetylcholine 10^−4M, no blocker, mean ± SD, n=26 sites).

nitroprusside [reference compound]: the “Vasoactive response after stress compared with before (in words)” value in assay [3] is recorded as “not compromised”.

As to RWRPK [P37], the “Effect of beta-adrenergic blockade” value in assay [1] (arcade and terminal arterioles) is “prevented vasodilation”. Also, the “Control (%) Max dilation” value in assay [1] (terminal arterioles) came out at 19%. Further, in assay [3], the “Effect of nitrosative stress” value is given as “left shift” and the “Stress (%) Max dilation” value was 45%. In addition, the FN/PDGF-BB binding inhibition in assay [2] was 0.0%.

As for `CNC[C@H](O)c1cccc(O)c1` [phenylephrine, reference compound], the “Diameter change, fractional change from baseline” value is listed as −0.52±0.18 in assay [1] (arcade arterioles, phenylephrine 10^−5M, no blocker, mean ± SD, n=23 sites); −0.53±0.18 in assay [1] (arcade arterioles, phenylephrine 10^−6M, mean ± SD); −0.48±0.16 in assay [1] (terminal arterioles, phenylephrine 10^−5M, no blocker, mean ± SD, n=23 sites); −0.48±0.16 in assay [1] (terminal arterioles, phenylephrine 10^−6M, mean ± SD). Further, in assay [3], the “Vasoactive response after stress compared with before (in words)” value was “unaffected”.

Turning to FN: Full-length plasma fibronectin, in assay [1] (arcade and terminal arterioles, 10^−16–10^−4M by micropipette, N=5–8 per peptide), the “Vasoactive response in quiescent tissue (in words)” value is given as “induced only vasodilation”. The “Effect of muscarinic blockade” value in assay [1] was “no effect”. The “Effect of combined alpha- and beta-adrenergic blockade (in words)” value in assay [1] (phentolamine 10^−5M plus propranolol 10^−6M) was “eliminated only the vasodilation with the peptides and not FN”. Also, the “Effect of beta-adrenergic blockade” value in assay [1] (arcade and terminal arterioles) is “significantly diminished dilation”.

Turning to YILRWRPK [P18], in assay [1] (arcade and terminal arterioles), the “Effect of beta-adrenergic blockade” value is reported as “prevented vasodilation”. In assay [1] (terminal arterioles), the “Control Dose Max dilation” value was 10^−8M and the “Control (%) Max dilation” value is 26%. In addition, in assay [2], the FN/PDGF-BB binding inhibition was 26%.

Turning to PSHISKYILRWRPK [EVA-1, epiviosamine-1], in assay [1], the “Effect of muscarinic blockade” value is “no effect” and the “Dose range of vasodilation” value is on record as 10^−9–10^−8 M. The “Effect of beta-adrenergic blockade” value in assay [1] (arcade and terminal arterioles) is reported as “prevented vasodilation”. Moreover, in assay [1] (terminal arterioles), the “Control Dose Max dilation” value is listed as 10^−9M and the “Control (%) Max dilation” value is reported as 22%. For the same compound, in assay [3], the “Effect of nitrosative stress” value was “left shift” and the “Stress (%) Max dilation” value amounted to 32%. Besides, the “Dilation at 10^−8M after thermal stress (in words)” value in assay [5] (arcade arterioles) is “reversed to constriction”. Further, the “Response to sub-nanomolar dose after thermal stress (in words)” value in assay [5] (both arteriolar types) is “significant vasodilation”. Also, in assay [5] (terminal arterioles), the “Dilation at 10^−8M after thermal stress (in words)” value is “eliminated”. For the same compound, the “Dose conferring survival activity” value in assay [6] is recorded as 10^−7 M. Also, the FN/PDGF-BB binding inhibition in assay [2] is listed as 95.5%. Also, in assay [4], the “Dose range binding PDGF-BB” value is 10^−8–10^−7 M and the Kd was 200 nM. Besides, the “Effect on thermal burn injury progression (in words)” value in assay [7] is “limits thermal burn injury progression”.

Values taken from PMC5542862 (Microcirculation (New York, N.Y. : 1994), 2017).
